MT1-MMP txn act – MT1-MMP promoter reporter activation – cell-based, luciferase luminescence, primary screen; HT1080 MT1-MMP promoter luciferase reporter, overnight; stronger effect = higher value; activation factor at 10 µM; 86,000 tested, 0.16% active; AID 750, 2007;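 active means activation factor of at least 2 for MT1-MMP transcription at 10 µM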
Mac1 fbg enh – enhancers of CD11b/CD18 adhesion to fibrinogen, primary screen, K562 cells, luminescence; Integrin beta-2 (Homo sapiens) + Integrin alpha-M (Homo sapiens), P05107+P11215; ATPlite luminescence; activation, % at 10 µM; 93,000 tested, 0.07% active;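 active means 10 µM primary screen giving 50% or more activity, confirmed by 40% or more on retest at that dose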
SF1 activator – activators of human SF-1, primary screen, cell-based, CHO-K1, Gal4-SF-1 LBD, luciferase luminescence; activation, % at 10 µM; CHO-K1 Gal4-SF-1 LBD luciferase reporter; % increase over DMSO SF-1-specific signal; 65,000 tested, 1.9% active;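 active means activation above the mean activation of all tested compounds plus 3 SD, cut at about 50% in these data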
Target sequence (Q13285 whole entry, looked up, the tested form may be a part): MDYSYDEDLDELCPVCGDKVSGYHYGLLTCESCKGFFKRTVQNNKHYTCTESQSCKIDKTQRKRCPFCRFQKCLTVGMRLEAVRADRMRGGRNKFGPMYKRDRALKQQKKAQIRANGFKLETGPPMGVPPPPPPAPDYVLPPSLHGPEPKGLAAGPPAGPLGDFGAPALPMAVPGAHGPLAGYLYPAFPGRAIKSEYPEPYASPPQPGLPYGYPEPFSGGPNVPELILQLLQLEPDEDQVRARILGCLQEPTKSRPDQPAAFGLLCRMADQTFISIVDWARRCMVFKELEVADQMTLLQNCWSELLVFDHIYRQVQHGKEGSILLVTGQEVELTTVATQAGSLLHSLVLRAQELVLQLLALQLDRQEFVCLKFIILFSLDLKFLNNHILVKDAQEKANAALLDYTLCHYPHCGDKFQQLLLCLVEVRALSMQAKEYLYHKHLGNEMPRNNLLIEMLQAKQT
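Assay system: CHO-K1 cells co-transfected with Gal4 DBD–human SF-1 LBD, 5xGal4 luciferase reporter / Input: 4,000 cells per well / Incubation: 20 h compound exposure at 37 °C after 1 h cell settling / Detection: SteadyLite luciferase luminescence / Control set: DMSO negative control and −SF1 background wells / Replication: one test per compound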
Calb biofilm kill – clotrimazole potentiators killing Candida biofilms, primary screen, with clotrimazole, Alamar Blue; C. albicans biofilm + clotrimazole; inhibition, % at 6 µM; 85,000 tested, 0.14% active;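 active means inhibition above 20%; inactive means inhibition below 20%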;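 further: preformed 24 hr biofilms exposed to compound for 48 hr; 0% = biofilm without compound and 100% = blank killed by clotrimazole plus chlorhexidine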
RORA act – activators of orphan receptor RORA, primary screen, cell-based, luminescence. Nuclear receptor ROR-alpha (Homo sapiens), P35398. CHO-K1 Gal4-RORA LBD luciferase reporter; percent increase over mock-subtracted basal signal. activation, % at 10 µM. 65,000 tested, 1.5% active. AID 560, 2006;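 active means activation above the mean of all tested compounds plus 3 SD, cut at about 49% in these data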;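 further: 0% = DMSO-treated RORA cells and 100% = added signal equal to DMSO minus mock-transfected cells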
CD11b adhes inh – inhibitors of CD11b/CD18 adhesion to fibrinogen, primary screen, K562 cells, luminescence. inhibition, % at 10 µM. 93,000 tested, 0.54% active. ATPlite luminescence; Mn2+ added to activate the integrin. Integrin beta-2 (Homo sapiens) + Integrin alpha-M (Homo sapiens), P05107+P11215;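 active means primary inhibition of 50% or more at 10 µM, then 40% or more on retest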
* marks the source's active call; other numbers are inactive results; x = no result given. In the library only some 2.2% were active in any assay of this set; here they are far more common.

SMILES	MT1-MMP txn act	Mac1 fbg enh	SF1 activator	Calb biofilm kill	RORA act	CD11b adhes inh
O=C(C1CCN(c2nc3ccc(Br)cc3s2)CC1)N1CCC2(CC1)OCCO2	1.5	x	6	x	8	x
CCCc1cc2c(n1Cc1ccco1)C(C)C1CN(C(=O)c3ccccc3)C(C)(C(=O)OC)C21 (configuration not stated)	1.1	x	x	x	x	x
O=P(N[C@@H](c1ccccc1)[C@@H]1C[C@H]1CO)(c1ccccc1)c1ccccc1	1.4	x	x	x	x	x
O=P(c1ccccc1)(c1ccccc1)N1CC2(CC2)CC(O)(c2ccccc2)C1 (configuration not stated)	1.1	x	x	x	x	x
COc1ccccc1/C=N/N=C(/N)N[N+](=O)[O-]	1	-4	x	44*	x	0
CCOP(=O)(C(NC(=O)c1ccccc1Cl)=C(Cl)Cl)c1ccccc1 (configuration not stated)	1	-2	x	69*	x	-39
C=C(CC1(CNP(=O)(c2ccccc2)c2ccccc2)CC1)c1ccccc1	2*	x	x	x	x	x
COC(=O)[C@@H]1C[C@H]2CC[C@H](O)C[C@H]2N1CC1CC1	1.1	x	x	x	x	x
CCOP(=O)(OCC)C(NC(=O)c1ccccc1Cl)=C(Cl)Cl	x	0	x	x	x	1
CCC(=NCCc1c[nH]c2ccccc12)c1c(O)n(C)c(=O)n(C)c1=O	1	-5	x	0	x	79*
CC1(C)CN=C(Nc2nc3ccccc3s2)S1	1.1	-5	70*	1	54*	-20
CCC(=NCCOc1ccc(Cl)cc1)c1c(O)n(C)c(=O)n(C)c1=O	1.1	-11	-13	-1	-30	94
O=C(c1cc2c(s1)-c1ccccc1OC2)N1CCC2(CC1)OCCO2	1.3	2	61*	x	54*	-2
CCN1/C(=C\C=C\C2=[N+](CC)c3ccccc3C2(C)C)C(C)(C)c2ccccc21	0.6	-6	x	-13	x	97*
COC(=O)[C@@]1(Cc2ccccc2)[C@H]2c3cc(C(=O)N(C)C)n(C)c3C[C@H]2CN1C(=O)c1ccccc1	1.1	x	x	x	x	x
CCn1nc(-c2cccs2)nc2c(=O)n(C)c(=O)nc1-2	x	-1	-96	x	-91	63*
Cc1ccc2nc(N3CCC(C(=O)N4CCC5(CC4)OCCO5)CC3)sc2c1	1.3	-4	74*	x	30	3
COC(=O)[C@@H]1C[C@@]2(O)[C@H](O)[C@H](O)[C@H](O)C[C@H]2N1Cc1cccnc1	1.2	x	x	x	x	x

Assay outcomes (PubChem)
